Experimental data reported in ChEMBL document CHEMBL1132309, “(R)-3,3,3-Trifluoro-2-hydroxy-2-methylpropionamides are orally active inhibitors of pyruvate dehydrogenase kinase” (J Med Chem, 1999).
Activity calls are given as the source filed them. The rule behind the calls is not given here.

Columns and labels:
[1] = target: pyruvate dehydrogenase kinase (Sus scrofa); assay: In vitro inhibitory activity against Pyruvate dehydrogenase kinase by primary enzymatic assay
[2] = target: T1, Pyruvate dehydrogenase kinase (Rattus norvegicus) (UniProt Q63065+A6IPZ9+Q64536+O54937); assay: In vivo inhibition of pyruvate dehydrogenase kinase, reduced lactate level in normal 24 hr r fasted rats at 300 umol/kg oral dose; Not active; format: functional, organism-based
[3] = target: T1, Pyruvate dehydrogenase kinase (Rattus norvegicus); assay: In vivo inhibition of pyruvate dehydrogenase kinase, reduced lactate level in normal 24 hr r fasted rats at 10 umol/kg oral dose; format: functional, organism-based; design: scale not given: the % may be the effect or the level left
[4] = target: Pyruvate dehydrogenase kinase (Homo sapiens, UniProt Q15119+Q15120+Q16654+Q15118); assay: […] inhibion of pyruvate dehydrogenase kinase, increased oxidation of lactate; format: functional
Summary of the method: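 Human fibroblasts, modified Ofenstein assay: conversion of [14C]lactate to 14CO2, taken as activation of the PDH complex. EC50 in μM ± standard error.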

[5] = target: T1, Pyruvate dehydrogenase kinase (Rattus norvegicus); assay: In vivo inhibition of pyruvate dehydrogenase kinase, reduced lactate level in normal 24 hr r fasted rats at 1 umol/kg oral dose; format: functional, organism-based; design: scale not given: the % may be the effect or the level left
[6] = target: T1, Pyruvate dehydrogenase kinase (Rattus norvegicus); assay: In vivo inhibition of pyruvate dehydrogenase kinase, reduced lactate level in normal 24 hr r fasted rats at 3 umol/kg oral dose; format: functional, organism-based; design: scale not given: the % may be the effect or the level left
[7] = The area under the curve of compound was measured at the dose of 300 umol/kg; format: ADME, organism-based; settings: rat, in vivo
Summary of the method: (§1)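 Oral dosing at 30, 100 and 300 μmol/kg. Blood plasma concentrations followed to give peak concentration and estimated half-life.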

[8] = The time to reach maximum concentration of compound was measured at the dose of 300 umol/kg; format: ADME, organism-based; settings: rat, in vivo
Summary of the method: as §1

[9] = The maximum concentration of compound was measured at the dose of 300 umol/kg; format: ADME, organism-based; design: dose 300 umol/kg; settings: rat, in vivo
Summary of the method: as §1

[10] = target: T1, Pyruvate dehydrogenase kinase (Rattus norvegicus); assay: In vivo inhibition of pyruvate dehydrogenase kinase, reduced lactate level in normal 24 hr r fasted rats at 300 umol/kg oral dose; format: functional, organism-based; design: scale not given: the % may be the effect or the level left
[11] = The time to reach maximum concentration of compound was measured at the dose of 30 umol/kg; format: ADME, organism-based; settings: rat, in vivo
Summary of the method: as §1

[12] = The maximum concentration of compound was measured at the dose of 30 umol/kg; format: ADME, organism-based; design: dose 30 umol/kg; settings: rat, in vivo
Summary of the method: as §1

[13] = target: T1, Pyruvate dehydrogenase kinase (Rattus norvegicus); assay: In vivo inhibition of pyruvate dehydrogenase kinase, reduced lactate level in normal 24 hr r fasted rats at 100 uMmol/kg oral dose; format: functional, organism-based; design: dose or concentration left out as unconfirmed
[14] = The area under the curve of compound was measured at the dose of 30 umol/kg; format: ADME, organism-based; settings: rat, in vivo
Summary of the method: as §1

[15] = target: T1, Pyruvate dehydrogenase kinase (Rattus norvegicus); assay: In vivo inhibition of pyruvate dehydrogenase kinase, reduced lactate level in normal 24 hr r fasted rats at 30 umol/kg oral dose; format: functional, organism-based; design: scale not given: the % may be the effect or the level left
[16] = The biological half life the compound was measured at the dose of 30 umol/kg; format: ADME, organism-based; settings: rat, in vivo
Summary of the method: as §1

[17] = target: T1, Pyruvate dehydrogenase kinase (Rattus norvegicus); assay: In vivo inhibition of pyruvate dehydrogenase kinase, reduced lactate level in normal 24 hr r fasted rats at 1 mmol/kg oral dose; format: functional, organism-based; design: scale not given: the % may be the effect or the level left
[18] = The maximum concentration of compound was measured at the dose of 100 umol/kg; format: ADME, organism-based; design: dose 100 umol/kg; settings: rat, in vivo
Summary of the method: as §1

[19] = The area under the curve of compound was measured at the dose of 100 umol/kg; format: ADME, organism-based; settings: rat, in vivo
Summary of the method: as §1

[20] = The time to reach maximum concentration of compound was measured at the dose of 100 umol/kg; format: ADME, organism-based; settings: rat, in vivo
Summary of the method: as §1

[21] = target: T1, Pyruvate dehydrogenase kinase (Rattus norvegicus); assay: In vivo inhibition of pyruvate dehydrogenase kinase, reduced lactate level in normal 24 hr r fasted rats at 100 umol/kg oral dose; format: functional, organism-based; design: scale not given: the % may be the effect or the level left
[22] = The biological half life the compound was measured at the dose of 100 umol/kg; format: ADME, organism-based; settings: rat, in vivo
Summary of the method: as §1

Q: Which IC50 [1] does the source give for `C[C@](O)(C(=O)NC1CCCCC1)C(F)(F)F` here?
A: Its IC50 is 200000 nM.

Q: Which Control [2] does the source give for `CC(O)(C(=O)Nc1ccc(C(=O)c2ccccc2)cc1)C(F)(F)F` (single isomer, unassigned) here?
A: Its Control is “inactive”.

Q: For `C[C@@](O)(C(=O)Nc1ccccc1)C(F)(F)F`, which IC50 [1] is on record?
A: The IC50 was 35000 nM.

Q: For `COC(=O)c1ccc(NC(=O)[C@@](C)(O)C(F)(F)F)c(Cl)c1`, which IC50 [1] is on record?
A: The IC50 was 120 nM.

Q: Which IC50 [1] does the source give for `C[C@@H]1CN(C(=O)[C@@](C)(O)C(F)(F)F)CCN1C(=O)OCc1ccccc1` here?
A: Its IC50 is 21 nM.

Q: With `C[C@@](O)(C(=O)N1CCN(C(=O)c2ccc(C#N)cc2)CC1)C(F)(F)F` as the compound, how does the IC50 [1] read?
A: Its IC50 is 6700 nM.

Q: Which results are given for `C[C@@H]1CN(C(=O)[C@@](C)(O)C(F)(F)F)[C@@H](C)CN1C(=O)c1ccc(C#N)cc1`?
A: Control [3]: 74%; EC50 [4]: 57 nM; Control [5]: 87%; IC50 [1]: 16.5 nM; Control [6]: 90%

Q: With `C[C@@](O)(C(=O)Nc1ccc(S(=O)(=O)N2CCNCC2)cc1Cl)C(F)(F)F` as the compound, how does the AUC [7] read?
A: Its AUC is 670 µM·h.

Q: And the Tmax [8]?
A: The Tmax was 6 h.

Q: What about the Cmax [9] of the same compound?
A: The Cmax was 53.8 µM.

Q: And the Control [10]?
A: The Control was 72%.

Q: And the EC50 [4]?
A: The EC50 was 17000 nM.

Q: And the IC50 [1]?
A: The IC50 was 55 nM.

Q: What does the source list for `C[C@@H]1CN(C(=O)[C@@](C)(O)C(F)(F)F)CCN1C(=O)c1ccc(C#N)cc1`?
A: Tmax [11]: 1.25 h; Cmax [12]: 23.8 µM; Control [3]: 90%; Control [13]: 67%; AUC [14]: 196 µM·h; Control [15]: 60%; half-life [16]: 3 h; EC50 [4]: 250 nM; IC50 [1]: 79 nM

Q: Which results are given for `C[C@@](O)(C(=O)Nc1ccc(C(=O)N2CCCCC2)cc1Cl)C(F)(F)F`?
A: EC50 [4]: 590 nM; IC50 [1]: 1500 nM; Control [2]: inactive

Q: For `O=C([O-])C(Cl)Cl.[Na+]`, which Control [17] is on record?
A: Its Control is 70%.

Q: For `C[C@@](O)(C(=O)Nc1ccc(C(=O)O)cc1Cl)C(F)(F)F`, which Cmax [18] is on record?
A: The Cmax was 87.3 µM.

Q: What about the AUC [19] of the same compound?
A: The AUC was 143 µM·h.

Q: And the Tmax [20]?
A: Its Tmax is 0.5 h.

Q: What about the Control [15] of the same compound?
A: The Control was 98%.

Q: And the EC50 [4]?
A: The EC50 was 1400 nM.

Q: And the Control [21]?
A: The Control was 70%.

Q: What about the half-life [22] of the same compound?
A: The half-life was 4.6 h.

Q: And the IC50 [1]?
A: The IC50 was 90 nM.

Q: Which IC50 [1] does the source give for `C[C@@](O)(C(=O)NC1CCCCC1)C(F)(F)F` here?
A: The IC50 was 6200 nM.

Q: Which IC50 [1] does the source give for `C[C@@](O)(C(=O)Nc1ccc(S(=O)(=O)N2CCCCC2)cc1)C(F)(F)F` here?
A: Its IC50 is 9300 nM.

Q: What does the source list for `C[C@@](O)(C(=O)Nc1ccccc1Cl)C(F)(F)F`?
A: EC50 [4]: 5400 nM; IC50 [1]: 300 nM; Control [2]: inactive

Q: For `C[C@@H]1CN(C(=O)[C@@](C)(O)C(F)(F)F)[C@@H](C)CN1Cc1ccccc1`, which IC50 [1] is on record?
A: Its IC50 is 82 nM.

Q: Which IC50 [1] does the source give for `C[C@](O)(C(=O)Nc1ccccc1Cl)C(F)(F)F` here?
A: Its IC50 is 9800 nM.

Q: With `C[C@@](O)(C(=O)Nc1ccc(C(=O)c2ccccc2)cc1Cl)C(F)(F)F` as the compound, how does the IC50 [1] read?
A: The IC50 was 110 nM.

Q: Which IC50 [1] does the source give for `C[C@@](O)(C(=O)Nc1ccc(S(=O)(=O)F)cc1Cl)C(F)(F)F` here?
A: The IC50 was 77 nM.
